# Bioassay records: PubChem BioAssay, Broad Institute
# Only some compounds are listed: those with a hit (about 2.6% of all), similar ones and a draw of the others.
# rRNA inh HTS: reduced GFP signal of wild-type E. coli, primary screen, bacterial rRNA inhibitor project, GFP/RFP fluorescence, OD600, single point. E. coli WT GFP vs humanized-ribosome RFP mutants, 24 h; active compounds read low; DMSO median 0, no signal -100. GFP signal change (wild-type ribosome), % (test concentration not listed). AID 720706, 2013. 350,000 tested, 1.6% active;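 active = significant combined selectivity score with lowered wild-type GFP, culture density cut under 30%, mutant RFP and density less affected; inactive = any of these conditions unmet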
# dFosB activator: activators of delta FosB homodimer, primary screen, biochemical, fluorescence polarization, TAMRA-CDK5 oligo, single point. AID 493131, 2011. Protein FosB (Mus musculus), P13346. activation, % at 25 µM. purified delta FosB; percent of positive-control signal above neutral wells. 340,000 tested, 0.99% active;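 active = mean activation above about 17%, with every replicate also reaching it, limit read from the data, passing the limit was not always enough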
# Xi reactivation: activators of inactive X chromosome reactivation, primary screen, imaging, XiGFP fibroblasts, GFP high-content imaging, set 2; XiGFP mouse fibroblasts, % GFP-positive cells imaging, 3 d; cells co-treated with 5-aza-dC sensitizer; scaled so ellipticine positive control = 100%; activation, % at 7.58 µM; 360,000 tested, 0.055% active;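 active = mean normalized replicate activation at least 10% and every replicate at or above 10%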;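 also: 0% = median of on-plate neutral control wells and 100% = ellipticine 6 µM median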
#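 assay system = SV40-immortalized XiGFP fibroblast cells, line 68-5-11 | buffer or medium = DMEM plus 5-aza-dC sensitizer | doses = single-point pinned compound dosing | times = 3-day compound exposure, then 15 min fixation at room temperature | benchmarks = positive control ellipticine, 6 µM final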
# PvdQ inh: P. aeruginosa PvdQ acylase inhibitors, primary screen, biochemical, fluorescence, plate reader and imaging, single point; PvdQ acylase [Pseudomonas aeruginosa LESB58]; purified PvdQ acylase; inhibition, % at 10 µM; 340,000 tested, 0.063% active; in the data active = inhibition above about 30%, passing the limit was not always enough;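 also: 0% = vehicle neutral wells and 100% = reference inhibitor wells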
# SR-BI DiI inh: inhibitors of SR-BI mediated HDL lipid uptake, primary screen, ldlA[mSR-BI] cells, fluorescence, single point. ldlA[mSR-BI] CHO cells, DiI-HDL uptake fluorescence, 3 h. inhibition, % at 12.5 µM. 320,000 tested, 0.96% active. AID 488896, 2010;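 active = mean replicate inhibition of at least 70% and a set share of replicates each scoring 70 or more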;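 also: 0% = median of neutral control wells and 100% = median of positive control wells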
# Target sequence (Q61009 whole entry, looked up): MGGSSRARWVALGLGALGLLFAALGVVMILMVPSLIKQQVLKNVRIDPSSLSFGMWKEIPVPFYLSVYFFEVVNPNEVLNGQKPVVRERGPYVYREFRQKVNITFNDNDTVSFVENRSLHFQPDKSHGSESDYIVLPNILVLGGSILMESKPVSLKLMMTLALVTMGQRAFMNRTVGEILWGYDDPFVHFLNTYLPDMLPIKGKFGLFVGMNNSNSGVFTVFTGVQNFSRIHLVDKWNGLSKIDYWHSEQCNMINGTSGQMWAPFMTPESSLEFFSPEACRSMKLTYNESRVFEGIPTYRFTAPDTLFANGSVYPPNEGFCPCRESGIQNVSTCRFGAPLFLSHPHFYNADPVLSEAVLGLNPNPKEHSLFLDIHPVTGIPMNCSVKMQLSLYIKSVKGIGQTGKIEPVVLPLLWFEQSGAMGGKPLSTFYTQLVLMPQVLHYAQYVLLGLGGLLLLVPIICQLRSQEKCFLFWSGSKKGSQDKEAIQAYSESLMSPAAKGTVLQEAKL
# SR-BI uptake up: activators of SR-BI mediated DiI-HDL uptake, primary screen, ldlA[mSR-BI] CHO cells, DiI fluorescence; 3 h; 100 = double the neutral-control signal; activation, % at 12.5 µM; 320,000 tested, 0.096% active;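 active = mean replicate activation of at least 60% and every replicate at or above 60%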;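 also: 0% = median plate neutral-control signal and 100% = twice that signal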
#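 Test system: SR-BI-overexpressing, LDLR-lacking CHO cells; Medium: Ham's F12 with 0.5% BSA, HEPES 25 mM, pH 7.4; Schedule: 3 h, 37 °C; Technique: bottom-read fluorescence, 550/595 nm.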
# The depositor's hits bear a star; i = inactive; x = no result shown.
SMILES,rRNA inh HTS,dFosB activator,Xi reactivation,PvdQ inh,SR-BI DiI inh,SR-BI uptake up
CCN(CC)C(=O)Oc1nnc(SC(C)C)n1-c1ccc(Cl)cc1,-29.0*,-3.0,0.2,-3.3,-21.2,21.2
CCCCC1OC23CCCCC2C(C#N)(C(=N)O3)C1(C#N)C#N (stereo unspecified),x,-72.5,x,-5.3,-80.8,80.8*
CO[C@H]1CN(C)C(=O)c2cc(NC(=O)C3CCC3)ccc2OC[C@H](C)N(Cc2ccc(F)cc2)C[C@H]1C,0.2,x,0.3,x,x,x
CCCCOc1ccccc1NC(=O)CC1SC(=NCC)N(CC)C1=O (stereo unspecified),x,-2.1,x,-18.4,83.6*,-83.6
CC(=O)Nc1ccc(SCC(=O)c2cc(C)n(-c3ccccc3F)c2C)cc1,x,-11.4,0.0,-8.6,7.6,-7.6
Cc1cc(C(=O)NNC(=O)Nc2ccc(Cl)cc2)no1,x,-4.8,0.0,-10.9,2.4,-2.4
O=C(CCCN1C(=O)/C(=C\c2ccccc2)SC1=S)Nc1ccc(O)cc1C(=O)O,-20.7*,-3.0,0.0,-9.8,-12.1,12.1
CC(=O)Nc1c2c(nn1-c1ccc(C)cc1)CSC2,16.8,-7.2,0.0,6.9,-17.1,17.1
O=C(NNS(=O)(=O)c1ccccc1Cl)C1COc2ccccc2O1 (stereo unspecified),7.6,3.6,0.2,-5.4,-0.6,0.6
CCC1CN(C(=O)NCc2ccccc2)c2ccccc2O1 (stereo unspecified),-21.5*,0.3,0.3,2.7,22.1,-22.1
CCOc1ccc(/C=N/NC(=O)c2ccc(CSc3nc4ccccc4[nH]3)cc2)cc1,-5.8,-12.5,0.0,-9.9,59.5,-59.5
CCC(=O)N1CCN(c2ccc(NC(=S)NC(=O)c3cccc([N+](=O)[O-])c3)cc2)CC1,x,-5.1,x,-0.8,53.0,x
N#C/C(=N\Nc1ccc(Br)cc1)C(=N)N1CCOCC1,-26.4*,-2.1,0.2,-12.2,9.3,-9.3
CCCCNc1ccc2c(c1)OC[C@@H](Cc1ccccc1)NS2(=O)=O,-27.7*,x,-0.1,x,x,x
O=C(Nc1cccc(S(=O)(=O)N2CCOCC2)c1)c1ccc(Cl)c([N+](=O)[O-])c1,6.0,-3.8,0.0,-13.4,34.5,-34.5
Cc1ccc(-n2ncc3c(=O)n(CC(=O)Nc4cccc(Cl)c4)cnc32)cc1C,x,42.3*,x,-8.5,-18.2,18.2
CCn1c(SCC(N)=O)nc2sc3c(c2c1=O)CCCC3,x,1.1,x,-2.7,-18.0,18.0
NC1=NC(c2ccc(F)cc2)n2c(nc3ccccc32)N1 (stereo unspecified),x,1.9,x,-11.8,-12.7,12.7
Cc1cc(N2C(=O)C3CC=CCC3C2=O)no1 (stereo unspecified),x,2.8,x,-2.3,11.8,-11.8
O=C(N/N=C/c1cc2c(cc1Cl)OCO2)c1cccc(Br)c1,4.9,-12.5,0.1,6.8,80.7*,-80.7
O=C(NNC1=C(C(=O)C(F)(F)F)CCC1)c1ccc(Br)cc1,-15.9,0.2,x,11.3,104.8*,-104.8
O=C(N/N=C/c1cc(Br)c(O)c(Br)c1O)c1ccc2c(c1)OCCO2,-19.2*,1.4,0.1,2.2,30.2,-30.2
O=C(O)CC1(CC(=O)NCc2ccc(-c3cccs3)cc2)CCCCC1,-19.5*,0.9,0.1,-5.3,7.8,-7.8
N/C(Cc1ccc(Cl)cc1Cl)=N\OC(=O)c1ccc(Br)o1,-22.3*,-9.2,-0.1,-10.8,-14.3,14.3
CNC(=O)c1sc2nc(-c3ccc(OC)cc3)cn2c1C,-7.2,2.1,0.0,-2.5,10.3,-10.3
SMILES,rRNA inh HTS,dFosB activator,Xi reactivation,PvdQ inh,SR-BI DiI inh,SR-BI uptake up
COc1ccccc1Nc1nnc(SCC(=O)Nc2cc(C)on2)s1,x,-1.8,x,-4.5,13.0,-13.0
CCOC(=O)C1CSCCS(=O)(=O)N1Cc1ccc(Br)cc1 (stereo unspecified),-3.8,x,-0.1,x,x,x
N#CC(C#N)=C1C=CC=CN1/C(=C\c1ccco1)C(=O)c1ccc(-c2ccccc2)cc1,x,0.4,15.1*,-2.9,13.0,-13.0
Cn1c(O)c(/C=N/NC(=O)c2cc3ccccc3cc2O)c2ccccc21,-59.2,3.2,0.4,-3.2,x,x
OCCCCc1nccc2c1[nH]c1ccccc12,4.5,-4.1,0.1,-8.1,i,538.3*
CC1=C(C(=O)OC2CCCCCCC2)C(c2ccc(O)cc2)NC(=O)N1 (stereo unspecified),-43.1*,-18.1,x,-6.8,15.6,-15.6
COc1ccc(C2=Nc3ccccc3NC(=O)C2N(CCCn2ccnc2)C(=O)c2cccc(S(C)(=O)=O)c2)cc1 (stereo unspecified),6.3,x,0.0,x,x,x
CC(C)=C(c1ccc(Cl)cc1)c1c(N)ncnc1N,-21.0*,x,0.3,x,x,x
Cc1ccc(S(=O)(=O)N(C)C[C@H]2OCCCC[C@H](C)Oc3ccc(NC(=O)C4CCCCC4)cc3C(=O)N([C@@H](C)CO)C[C@H]2C)cc1,-0.1,x,-0.1,x,x,x
Cc1ccccc1NC(=S)N(Cc1ccco1)C(C)c1cccs1 (stereo unspecified),-13.0,-7.6,0.4,-6.0,-22.6,22.5
COc1ccccc1S(=O)(=O)Nc1cc(S(=O)(=O)N2CCCCC2)ccc1N1CCOCC1,-27.9*,-7.6,-0.1,6.7,2.5,-2.5
COc1cccc(OC)c1OCCCCc1c(C)n[nH]c1C,-23.9*,-8.8,0.6,2.4,19.8,-19.8
CCOC(=O)c1cnc2ccc(C(=O)OC)cc2c1NCCc1ccc(OC)c(OC)c1,x,-0.9,0.3,-10.0,63.1,-63.1
CCC(=O)Nc1ccc(Cl)c(NC(=S)NC(=O)c2ccco2)c1,-8.7,-5.1,0.1,-8.2,95.6*,-95.6
COc1cccc(Nc2nc(-c3ccc4c(c3)OCCO4)cs2)c1,x,-8.3,x,-29.8,91.4*,-91.4
COc1cc(-c2nnc(SCC(=O)c3ccccc3)o2)cc(OC)c1OC,-24.6*,-18.4,x,1.2,13.4,-13.4
C#CCNC(=O)/C=C/c1ccc(C)cc1,-5.5,-3.8,0.0,2.1,-7.2,7.2
CCN(CC)S(=O)(=O)c1ccc(-c2nnc(SCc3nnc(-c4ccc(C)cc4)o3)o2)cc1,x,-3.1,x,-14.1,38.8,-38.8
